From paper PMC3870591 (Human immunology, 2013)
Marks after values point to notes of the source that are not given here.

What was measured:
DRB1*04:01 = DRB1*04:01 (Homo sapiens, UniProt P01903+P01911, A100K/A169T/F76Y/I96L/K127E/L162R/M171V/N62H/P40V/Q125Y/R42H/S133A/S149N/S66Y/V115G/V209L/W38E); test: REVEAL MHC-peptide binding assay; conditions: HLA DRB1*04:01; percentage of signal of positive control peptide
Summary of the method: (§1)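 Overlapping 15-mer peptides (3-residue offset) spanning brown shrimp tropomyosin (Q3Y8M6) were tested in the REVEAL assay. It detects peptide-stabilised, natively folded MHC class II complexes via a labeled antibody. Scores at 0 and 24 h are expressed as % of signal from an allele-specific known T-cell epitope positive control. An intermediate-affinity control peptide verified assay performance. A score of ≥10% counted as a good binder.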

DRB1*09:01 = DRB1*09:01 (Homo sapiens, UniProt P01903+P01911, A100R/A103E/D57H/D86V/F55Y/F60I/F76Y/I96F/K127E/L162R/M171V/P40D/Q125H/Q99R/R33Q/R42F/S133A/S66N/T210M/V115G/W38K/Y107V/Y59G/Y89S); test: REVEAL MHC-peptide binding assay; conditions: HLA DRB1*09:01; percentage of signal of positive control peptide
Summary of the method: as §1

DRB1*10:01 = DRB1*10:01 (Homo sapiens, UniProt P01903+P01911, A100R/A169T/D57E/F55L/F60V/F69Y/F76Y/I96L/L162R/M171V/P40V/Q260P/Q39E/Q99R/R195Q/R42F/S149N/S66Y/T210M/V115G/V67A/W38E/Y59R/Y61H); test: REVEAL MHC-peptide binding assay; conditions: HLA DRB1*10:01; percentage of signal of positive control peptide
Summary of the method: as §1

DRB1*13:01 = DRB1*13:01 (Homo sapiens, UniProt P01903+P01911, A100E/A169T/K41T/L162R/M171V/P40S/Q125H/Q178H/Q39Y/Q99D/R42S/S66N/T262R/W38E/Y61H); test: REVEAL MHC-peptide binding assay; conditions: HLA DRB1*13:01; percentage of signal of positive control peptide
Summary of the method: as §1

DQA1*01:01; DQB1*05:01 = DQA1*01:01; DQB1*05:01 (Homo sapiens, UniProt P01909+P01920, A157S/A45G/A70V/C70R/D89V/E106S/E118A/E183D/E77G/F83G/G63E/H151Q/H199R/H252R/H253Q/I129T/I235V/I88M/INS77G/K197Q/L107V/L117V/L119Y/L178F/L71W/L74F/L85Q/L91A/L98M/M46L/N214S/P87R/Q116E/Q256R/Q57E/Q76K/R102G/R240Q/R75S/R78G/S102Y/S185I/S41F/S97I/T103A/T109R/T121G/T122I/T172A/T86R/V148I/V68A/V73E/Y34C/Y58G/Y62H); test: REVEAL MHC-peptide binding assay; conditions: HLA DQB1*05:01; percentage of signal of positive control peptide
Summary of the method: as §1

DRB1*15:01 = DRB1*15:01 (Homo sapiens, UniProt P01903+P01911); test: REVEAL MHC-peptide binding assay; conditions: HLA DRB1*15:01; percentage of signal of positive control peptide
Summary of the method: as §1

DRB1*11:01 = DRB1*11:01 (Homo sapiens, UniProt P01903+P01911, A100R/A169T/A87E/I96F/K41T/L162R/M171V/P40S/Q125H/Q178H/Q39Y/Q99D/R42S/S66Y/T262R/V115G/W38E); test: REVEAL MHC-peptide binding assay; conditions: HLA DRB1*11:01; percentage of signal of positive control peptide
Summary of the method: as §1

DQA1*03:01; DQB1*03:02 = DQA1*03:01; DQB1*03:02 (Homo sapiens, UniProt P01909+P01920, A209T/A45G/C70Q/D89A/DUP78-78/E183D/E77G/F237L/G63E/H199R/I129T/K197E/L178F/L74F/L98V/Q57E/Q76R/S185I/S97I/T217I/T49S/V73L/Y58L); test: REVEAL MHC-peptide binding assay; conditions: HLA DQB1*03:02; percentage of signal of positive control peptide
Summary of the method: as §1

DRB1*07:01 = DRB1*07:01 (Homo sapiens, UniProt P01903+P01911, A100R/A102G/A103Q/D57E/D86V/E43K/F76Y/K127E/L162R/M171V/P40G/Q125H/Q99D/R33Q/R42Y/R54Q/S133A/S66F/T210M/V115G/Y107V/Y59L/Y89S); test: REVEAL MHC-peptide binding assay; conditions: HLA DRB1*07:01; percentage of signal of positive control peptide
Summary of the method: as §1

DRB1*03:01 = DRB1*03:01 (Homo sapiens, UniProt P01903+P01911, A100K/A102G/A103R/A169T/F55Y/I96L/K41T/L162R/M171V/P40S/Q125H/Q178H/Q39Y/R42S/S66N/T106N/T262R/W38E/Y61H); test: REVEAL MHC-peptide binding assay; conditions: HLA DRB1*03:01; percentage of signal of positive control peptide
Summary of the method: as §1

MHC class II alleles = test: REVEAL MHC-peptide binding assay; set-up: species or system human; conditions: % of the positive control; allele not given
Summary of the method: as §1

DQA1*05:01; DQB1*02:01 = DQA1*05:01; DQB1*02:01 (Homo sapiens, UniProt P01909+P01920, A45G/A70V/D89A/E106A/E77G/E98D/H199R/L107V/N214S/P84L/P87L/T103K/T109R/T172A/T60S/V78E/V99I/Y58L/Y62S/Y69I/Y79F); test: REVEAL MHC-peptide binding assay; conditions: HLA DQB1*02:01; percentage of signal of positive control peptide
Summary of the method: as §1

[1] = system: Peripheral blood mononuclear cells (PBMC); test: Tritiated thymidine proliferation assay; format: cell-based, human
CD4 T cells = test: CFSE CD4 T cell proliferation assay; format: cell-based, human

## 3: tropomyosin-derived 15-mer KMQAMKLEKDNAMDR [Peptide 3]
DRB1*04:01
  Binding score: 23.52%

## 76: tropomyosin-derived 15-mer KTLTNKLKAAEARAE [Peptide 76]
DRB1*09:01
  Binding score: 89.92%
DRB1*10:01
  Binding score: 37.57%

## 2: tropomyosin-derived 15-mer IKKKMQAMKLEKDNA [Peptide 2]
DRB1*13:01
  Binding score: 26.06%
DQA1*01:01; DQB1*05:01
  Binding score: 13.94%

## 1: tropomyosin-derived 15-mer MDAIKKKMQAMKLEK [Peptide 1]
DRB1*15:01
  Binding score: 14.02%
DRB1*11:01
  Binding score: 18.74%
DQA1*03:01; DQB1*03:02
  Binding score: 35.20%

## 74: tropomyosin-derived 15-mer AYKEQIKTLTNKLKA [Peptide 74]
DRB1*04:01
  Binding score: 41.94%
DRB1*11:01
  Binding score: 10.94%
DRB1*07:01
  Binding score: 74.20%
DQA1*01:01; DQB1*05:01
  Binding score: 14.73%
DQA1*03:01; DQB1*03:02
  Binding score: 19.28%

## 53: tropomyosin-derived 15-mer EADRKYDEVARKLAM [Peptide 53]
DRB1*11:01
  Binding score: 13.67%

## 58: tropomyosin-derived 15-mer VEADLERAEERAETG [Peptide 58]
DRB1*10:01
  Binding score: 39.12%

## 57: tropomyosin-derived 15-mer LAMVEADLERAEERA [Peptide 57]
DRB1*03:01
  Binding score: 19.46%

## 43: tropomyosin-derived 15-mer RKVLENRSLSDEERM [Peptide 43]
DQA1*01:01; DQB1*05:01
  Binding score: 7.11 ^a %
MHC class II alleles
  Binding score (relative binding affinity): ≤ 10%

## 5: tropomyosin-derived 15-mer LEKDNAMDRADTLEQ [Peptide 5]
DRB1*03:01
  Binding score: 66.31%

## 80: tropomyosin-derived 15-mer RAEFAERSVQKLQKE [Peptide 80]
DQA1*01:01; DQB1*05:01
  Binding score: 9.26 ^a %
MHC class II alleles
  Binding score (relative binding affinity): ≤ 10%

## 34: tropomyosin-derived 15-mer ERSEERLNTATTKLA [Peptide 34]
DQA1*01:01; DQB1*05:01
  Binding score: 22.67%

## 15: tropomyosin-derived 15-mer VHNLQKRMQQLENDL [Peptide 15]
DRB1*11:01
  Binding score: 11.01%

## 10: tropomyosin-derived 15-mer QNKEANNRAEKSEEE [Peptide 10]
DQA1*05:01; DQB1*02:01
  Binding score: 25.17%

## 18: tropomyosin-derived 15-mer QLENDLDQVQESLLK [Peptide 18]
DRB1*04:01
  Binding score: 9.10 ^a %
MHC class II alleles
  Binding score (relative binding affinity): ≤ 10%

## 7: tropomyosin-derived 15-mer MDRADTLEQQNKEAN [Peptide 7]
DRB1*04:01
  Binding score: 22.16%

## 4: tropomyosin-derived 15-mer AMKLEKDNAMDRADT [Peptide 4]
DRB1*03:01
  Binding score: 74.69%

## 8: tropomyosin-derived 15-mer ADTLEQQNKEANNRA [Peptide 8]
DQA1*05:01; DQB1*02:01
  Binding score: 20.74%

## 54: tropomyosin-derived 15-mer RKYDEVARKLAMVEA [Peptide 54]
DQA1*03:01; DQB1*03:02
  Binding score: 7.98 ^a %

## 51: tropomyosin-derived 15-mer ARFLAEEADRKYDEV [Peptide 51]
DRB1*03:01
  Binding score: 15.03%
DRB1*04:01
  Binding score: 11.06%

## Tetanus Toxoid
[1]
  Proliferative T cell response by tritiated-thymidine incorporation: much higher proliferative responses
CD4 T cells
  CD4 T cell proliferation (CFSE): much greater level of CD4 T cell proliferation

## 36: tropomyosin-derived 15-mer LNTATTKLAEASQAA [Peptide 36]
DRB1*04:01
  Binding score: 43.87%

## 24: tropomyosin-derived 15-mer QLVEKDKALSNAEGE [Peptide 24]
DRB1*03:01
  Binding score: 45.59%
DRB1*04:01
  Binding score: 20.62%

## 21: tropomyosin-derived 15-mer QESLLKANIQLVEKD [Peptide 21]
DRB1*09:01
  Binding score: 8.32 ^a %

## 29: tropomyosin-derived 15-mer VAALNRRIQLLEEDL [Peptide 29]
DRB1*11:01
  Binding score: 22.35%
DRB1*13:01
  Binding score: 19.31%

## 66: tropomyosin-derived 15-mer ELRVVGNNLKSLEVS [Peptide 66]
DRB1*04:01
  Binding score: 25.05%
DQA1*05:01; DQB1*02:01
  Binding score: 24.15%

## 49: tropomyosin-derived 15-mer ENQLKEARFLAEEAD [Peptide 49]
DQA1*01:01; DQB1*05:01
  Binding score: 19.65%

## 63: tropomyosin-derived 15-mer ESKIVELEEELRVVG [Peptide 63]
DRB1*03:01
  Binding score: 29.06%

## 13: tropomyosin-derived 15-mer EKSEEEVHNLQKRMQ [Peptide 13]
DRB1*07:01
  Binding score: 26.79%
